Laboratory results taken from ChEMBL document CHEMBL1147752, “Pyrazoloheteroaryls: novel p38alpha MAP kinase inhibiting scaffolds with oral activity” (Bioorg Med Chem Lett, 2006).

Assays:
[1] = molecular target: Mitogen-activated protein kinase 14 (Mus musculus, UniProt P47811); assay: Inhibitory activity against murine p38-alpha MAPK
In short: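 Kinase assay with phosphorylated His-tagged p38α MAP kinase of murine origin (10 ng/well). Substrate was immobilised GST-ATF-2, with 120 µM cold ATP present. Result expressed as IC50 (nM).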

[2] = test system: Rattus norvegicus; assay: Inhibition of adjuvant-induced arthritis in rat at 25 mg/kg, po; type: functional; details: Wistar
In short: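 Female Wistar rats immunized with Mycobacterium tuberculosis on day 0. Compound dosed orally at 25 mg/kg twice daily from day 14 to day 20. Joint swelling measured on day 20; paw swelling inhibition expressed as %.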

[3] = test system: Mus musculus; assay: Inhibition of LPS-induced TNFalpha release in mouse at 20 mg/kg, po; type: functional; details: OF1
In short: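 Female OF1 mice, eight weeks old, given compound orally by gavage as a DMSO/cornoil solution at 20 mg/kg. One hour after dosing, LPS (20 mg/kg) injected iv to stimulate TNF-α release into plasma. Blood collected one hour later; plasma TNF-α measured by mouse-specific ELISA; reported as % inhibition.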

[4] = Cmax in rat administered at 1 mg/kg, po; type: ADME, organism-based; design: dose 1 mg/kg, route oral; details: in vivo
[5] = molecular target: T1, Fibroblast growth factor receptor (Homo sapiens, UniProt P22607+P11362+P22455+P21802); assay: Inhibition of FGFR at 10 uM; type: protein assay
[6] = molecular target: T2, Epidermal growth factor receptor (Homo sapiens, UniProt P00533); details: 10 uM
[7] = molecular target: T3, Receptor tyrosine-protein kinase erbB-2 (Homo sapiens, UniProt P04626); assay: Inhibition of HER2 at 10 uM
[8] = test system: Rattus norvegicus; assay: Inhibition of collagen-induced arthritis in rat at 10 mg/kg, po; type: functional
In short: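 Collagen-induced arthritis in rats. Compounds given orally once daily (q.d.) for 10 days; swelling inhibition recorded.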

[9] = molecular target: Mitogen-activated protein kinase 9 (Homo sapiens, UniProt P45984); assay: Inhibitory activity against JNK2
[10] = molecular target: Mast/stem cell growth factor receptor Kit (Homo sapiens) (UniProt P10721); assay: Inhibition of c-Kit at 10 uM
[11] = Oral bioavailability in rat; type: ADME, organism-based; details: in vivo
[12] = molecular target: T3, Receptor tyrosine-protein kinase erbB-2; assay: Inhibitory activity against HER2
[13] = molecular target: RAF proto-oncogene serine/threonine-protein kinase (Homo sapiens) (UniProt P04049); assay: Inhibition of c-Raf at 10 uM
[14] = AUC in rat; type: ADME, organism-based; details: plasma
[15] = molecular target: Insulin-like growth factor 1 receptor (Homo sapiens) (UniProt P08069); assay: Inhibition of IGF1R at 10 uM
[16] = molecular target: Hepatocyte growth factor receptor (Homo sapiens, UniProt P08581); assay: Inhibitory activity against c-Met
[17] = molecular target: T2, Epidermal growth factor receptor; assay: Inhibitory activity against HER1
[18] = molecular target: T1, Fibroblast growth factor receptor; assay: Inhibitory activity against FGFR; type: protein assay
[19] = Half life in rat; type: ADME, organism-based; details: in vivo
[20] = molecular target: Cyclin-dependent kinase 1 (Homo sapiens) (UniProt P06493); assay: Inhibition of CDK1 at 10 uM
Sequence of Cyclin-dependent kinase 1 (Homo sapiens) (P06493 whole entry, looked up): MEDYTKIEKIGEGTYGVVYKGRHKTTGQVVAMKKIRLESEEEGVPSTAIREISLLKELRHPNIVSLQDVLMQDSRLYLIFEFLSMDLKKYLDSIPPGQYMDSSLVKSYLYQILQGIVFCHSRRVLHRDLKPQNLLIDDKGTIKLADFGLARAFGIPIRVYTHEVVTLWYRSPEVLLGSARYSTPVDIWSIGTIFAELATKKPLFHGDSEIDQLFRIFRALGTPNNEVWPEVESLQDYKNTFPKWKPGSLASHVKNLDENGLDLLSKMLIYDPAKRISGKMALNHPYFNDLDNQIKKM

Sequence of Mitogen-activated protein kinase 9 (P45984 whole entry): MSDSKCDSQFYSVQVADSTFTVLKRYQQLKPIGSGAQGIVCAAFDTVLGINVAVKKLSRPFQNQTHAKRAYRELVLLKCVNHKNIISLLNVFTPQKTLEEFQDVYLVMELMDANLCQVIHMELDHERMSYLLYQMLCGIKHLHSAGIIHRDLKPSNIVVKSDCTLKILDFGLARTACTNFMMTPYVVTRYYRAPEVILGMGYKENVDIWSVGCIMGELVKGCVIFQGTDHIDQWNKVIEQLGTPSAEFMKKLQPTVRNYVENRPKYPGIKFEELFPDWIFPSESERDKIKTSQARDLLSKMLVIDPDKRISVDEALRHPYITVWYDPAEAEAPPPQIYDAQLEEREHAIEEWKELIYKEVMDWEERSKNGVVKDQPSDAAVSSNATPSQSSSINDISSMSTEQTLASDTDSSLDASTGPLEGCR
Sequence of Mitogen-activated protein kinase 14 (P47811 whole entry): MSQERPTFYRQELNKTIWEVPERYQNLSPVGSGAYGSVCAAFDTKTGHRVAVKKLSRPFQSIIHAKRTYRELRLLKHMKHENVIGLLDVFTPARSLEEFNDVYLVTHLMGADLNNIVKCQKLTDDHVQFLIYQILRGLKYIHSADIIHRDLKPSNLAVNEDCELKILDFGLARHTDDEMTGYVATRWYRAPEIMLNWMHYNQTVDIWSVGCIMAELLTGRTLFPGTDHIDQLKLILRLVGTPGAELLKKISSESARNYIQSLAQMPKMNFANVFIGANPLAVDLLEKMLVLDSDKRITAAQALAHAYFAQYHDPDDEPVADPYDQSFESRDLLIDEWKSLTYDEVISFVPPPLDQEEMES
T3 sequence (P04626 whole entry): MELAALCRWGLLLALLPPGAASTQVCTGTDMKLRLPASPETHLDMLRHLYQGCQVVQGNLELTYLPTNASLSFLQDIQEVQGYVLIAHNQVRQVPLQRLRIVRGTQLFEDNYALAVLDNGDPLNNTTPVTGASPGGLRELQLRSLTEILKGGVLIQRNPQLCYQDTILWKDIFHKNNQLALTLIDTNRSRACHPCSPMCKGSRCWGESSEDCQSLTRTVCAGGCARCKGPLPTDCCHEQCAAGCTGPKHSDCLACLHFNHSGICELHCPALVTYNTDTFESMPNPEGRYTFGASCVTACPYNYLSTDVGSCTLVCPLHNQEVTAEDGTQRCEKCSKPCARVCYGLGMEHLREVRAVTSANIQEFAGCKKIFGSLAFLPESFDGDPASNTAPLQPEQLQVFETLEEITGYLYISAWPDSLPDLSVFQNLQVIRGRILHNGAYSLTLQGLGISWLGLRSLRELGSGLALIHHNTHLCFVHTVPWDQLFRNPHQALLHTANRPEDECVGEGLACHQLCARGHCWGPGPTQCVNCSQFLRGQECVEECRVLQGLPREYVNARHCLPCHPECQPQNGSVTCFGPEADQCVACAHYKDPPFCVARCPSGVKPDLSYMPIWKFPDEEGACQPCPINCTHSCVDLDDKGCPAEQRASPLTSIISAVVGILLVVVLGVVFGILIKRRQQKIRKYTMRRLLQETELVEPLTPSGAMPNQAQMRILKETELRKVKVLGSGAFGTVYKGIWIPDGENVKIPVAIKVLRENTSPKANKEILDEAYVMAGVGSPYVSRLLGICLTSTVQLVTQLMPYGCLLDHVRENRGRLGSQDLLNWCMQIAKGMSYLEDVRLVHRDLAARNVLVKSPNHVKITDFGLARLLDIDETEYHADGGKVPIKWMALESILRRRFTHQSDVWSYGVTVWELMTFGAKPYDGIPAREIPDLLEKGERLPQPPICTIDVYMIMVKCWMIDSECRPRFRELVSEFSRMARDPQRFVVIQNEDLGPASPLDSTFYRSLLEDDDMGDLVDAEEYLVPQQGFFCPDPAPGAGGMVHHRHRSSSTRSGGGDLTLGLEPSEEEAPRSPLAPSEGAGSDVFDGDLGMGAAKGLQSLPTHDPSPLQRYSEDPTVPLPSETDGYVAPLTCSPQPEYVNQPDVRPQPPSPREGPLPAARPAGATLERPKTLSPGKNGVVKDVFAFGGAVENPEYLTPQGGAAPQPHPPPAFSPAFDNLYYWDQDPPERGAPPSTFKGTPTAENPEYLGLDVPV
T2 sequence (P00533 whole entry): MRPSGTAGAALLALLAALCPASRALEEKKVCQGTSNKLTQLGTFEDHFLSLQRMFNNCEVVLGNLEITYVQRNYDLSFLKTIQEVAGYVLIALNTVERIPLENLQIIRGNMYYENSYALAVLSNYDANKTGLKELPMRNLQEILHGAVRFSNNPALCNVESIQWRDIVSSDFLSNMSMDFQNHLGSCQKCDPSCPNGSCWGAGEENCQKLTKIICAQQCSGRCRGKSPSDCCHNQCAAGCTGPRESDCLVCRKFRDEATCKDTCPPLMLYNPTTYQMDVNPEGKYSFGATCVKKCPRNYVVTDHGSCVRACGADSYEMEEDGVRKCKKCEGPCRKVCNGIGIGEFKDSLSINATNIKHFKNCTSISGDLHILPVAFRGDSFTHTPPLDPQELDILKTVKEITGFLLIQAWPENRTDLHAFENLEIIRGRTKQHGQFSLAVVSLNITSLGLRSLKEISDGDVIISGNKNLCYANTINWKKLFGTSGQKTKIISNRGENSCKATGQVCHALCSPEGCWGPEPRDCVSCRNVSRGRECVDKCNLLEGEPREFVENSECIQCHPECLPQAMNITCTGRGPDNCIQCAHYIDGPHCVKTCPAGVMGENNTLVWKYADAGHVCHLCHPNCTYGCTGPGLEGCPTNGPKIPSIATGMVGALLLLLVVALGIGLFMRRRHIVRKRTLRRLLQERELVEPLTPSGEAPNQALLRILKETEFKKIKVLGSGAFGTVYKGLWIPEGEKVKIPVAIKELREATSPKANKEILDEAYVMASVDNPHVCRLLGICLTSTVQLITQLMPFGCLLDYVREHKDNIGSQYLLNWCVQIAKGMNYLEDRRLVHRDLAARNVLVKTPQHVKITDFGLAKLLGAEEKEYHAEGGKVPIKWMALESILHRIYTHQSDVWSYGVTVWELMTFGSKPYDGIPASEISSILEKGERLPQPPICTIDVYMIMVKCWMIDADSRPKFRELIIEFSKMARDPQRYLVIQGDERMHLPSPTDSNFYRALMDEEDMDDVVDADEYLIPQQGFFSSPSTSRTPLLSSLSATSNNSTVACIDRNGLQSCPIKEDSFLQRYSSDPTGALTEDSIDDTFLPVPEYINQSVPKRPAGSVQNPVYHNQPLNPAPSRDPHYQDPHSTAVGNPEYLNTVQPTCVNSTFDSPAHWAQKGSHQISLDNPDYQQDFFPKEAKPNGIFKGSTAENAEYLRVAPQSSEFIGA
Sequence of Insulin-like growth factor 1 receptor (Homo sapiens) (P08069 31-736 limits assumed): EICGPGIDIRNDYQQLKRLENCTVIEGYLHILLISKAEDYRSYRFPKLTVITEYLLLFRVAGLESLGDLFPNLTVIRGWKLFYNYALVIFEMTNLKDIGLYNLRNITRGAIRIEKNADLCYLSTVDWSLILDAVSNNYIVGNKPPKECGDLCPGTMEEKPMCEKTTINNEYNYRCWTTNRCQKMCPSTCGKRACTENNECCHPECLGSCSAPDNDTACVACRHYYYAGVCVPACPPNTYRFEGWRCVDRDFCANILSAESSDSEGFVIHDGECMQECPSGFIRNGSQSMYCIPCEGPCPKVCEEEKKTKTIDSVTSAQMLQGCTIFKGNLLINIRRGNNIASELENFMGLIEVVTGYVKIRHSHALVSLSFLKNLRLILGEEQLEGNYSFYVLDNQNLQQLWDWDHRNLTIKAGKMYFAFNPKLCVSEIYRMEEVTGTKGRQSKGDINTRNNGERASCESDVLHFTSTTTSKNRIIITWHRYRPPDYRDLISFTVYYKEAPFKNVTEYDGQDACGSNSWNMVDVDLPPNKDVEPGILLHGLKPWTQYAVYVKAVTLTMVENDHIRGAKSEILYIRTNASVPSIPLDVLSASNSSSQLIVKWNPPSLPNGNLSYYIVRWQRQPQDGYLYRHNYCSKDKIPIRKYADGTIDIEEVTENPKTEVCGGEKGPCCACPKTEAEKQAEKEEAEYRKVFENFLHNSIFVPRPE
Sequence of Insulin-like growth factor 1 receptor (Homo sapiens) (P08069 741-1367 limits assumed): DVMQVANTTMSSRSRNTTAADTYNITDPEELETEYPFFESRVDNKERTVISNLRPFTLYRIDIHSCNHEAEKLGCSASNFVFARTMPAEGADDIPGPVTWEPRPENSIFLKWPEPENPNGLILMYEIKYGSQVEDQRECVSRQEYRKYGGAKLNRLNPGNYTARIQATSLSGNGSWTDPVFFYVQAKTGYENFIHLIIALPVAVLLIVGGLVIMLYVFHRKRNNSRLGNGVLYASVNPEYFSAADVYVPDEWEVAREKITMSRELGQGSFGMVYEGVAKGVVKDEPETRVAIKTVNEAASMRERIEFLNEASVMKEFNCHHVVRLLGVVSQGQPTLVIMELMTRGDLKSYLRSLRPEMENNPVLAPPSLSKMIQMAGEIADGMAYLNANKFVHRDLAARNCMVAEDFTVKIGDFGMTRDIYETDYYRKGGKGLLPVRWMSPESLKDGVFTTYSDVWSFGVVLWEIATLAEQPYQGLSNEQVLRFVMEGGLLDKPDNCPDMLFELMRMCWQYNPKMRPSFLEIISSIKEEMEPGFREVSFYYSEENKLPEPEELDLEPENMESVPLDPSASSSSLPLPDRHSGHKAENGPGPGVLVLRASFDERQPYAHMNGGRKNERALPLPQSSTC

Row | SMILES | IC50 [1] [nM] | bioavailability [11] [%] | inhibition in vivo at 25 mg/kg [2] [%] | inhibition in vivo at 20 mg/kg [3] [%] | further results
1 | COc1ccc(C#CC(C)(C)O)cc1-c1[nH]nc2nc(Nc3ccc(F)cc3F)ncc12 | 19 | – | 34 | 98 | –
2 | COc1ccc(CCC(C)(C)O)cc1-c1[nH]nc2nc(Nc3ccc(F)cc3F)cnc12 | 21 | – | – | 94 | –
3 | COc1ccc(C#CC(C)(C)O)cc1-c1[nH]nc2nc(Nc3ccc(F)cc3F)cnc12 | 7 | 22 | 41 | 98 | Cmax [4]: 160 nM; inhibition [5]: -5%; inhibition [6]: 0%; inhibition [7]: 0%; inhibition in vivo at 10 mg/kg [8]: 57%; IC50 [9]: > 100000 nM; inhibition [10]: 0%
4 | COc1ccc(C#CC(C)(C)N)cc1-c1[nH]nc2nc(Nc3ccc(F)cc3F)ncc12 | 12 | 16 | 69 | 85 | IC50 [12]: 5000 nM; inhibition [13]: 0%; AUC [14]: 512 ng·h/mL; inhibition in vivo at 10 mg/kg [8]: 75%; IC50 [9]: 8300 nM; inhibition [15]: 0%; IC50 [16]: 1500 nM; IC50 [17]: 5200 nM; IC50 [18]: 10000 nM
5 | COc1ccc(CCCN2CCN(C)CC2)cc1-c1[nH]nc2nc(Nc3ccc(F)cc3F)ncc12 | 14 | – | – | 73 | –
6 | COc1ccc(CCC(C)(C)O)cc1-c1[nH]nc2nc(Nc3ccc(F)cc3F)ncc12 | 47 | – | 36 | 98 | –
7 | COc1ccc(C#CC(C)(C)N)cc1-c1[nH]nc2nc(Nc3ccc(F)cc3F)cnc12 | 10 | 9 | 37 | 98 | half-life [19]: 2.6 h
8 | COc1ccc(C#CCN2CCN(C)CC2)cc1-c1[nH]nc2nc(Nc3ccc(F)cc3F)ncc12 | 0.9 | – | – | 96 | –
9 | COc1ccc(CNC2CCOCC2)cc1-c1n[nH]c2nc(Nc3ccc(F)cc3F)ccc12 | 94 | – | 46 | 80 | inhibition in vivo at 10 mg/kg [8]: 10%
10 | COc1ccc(CCC(C)(C)N)cc1-c1[nH]nc2nc(Nc3ccc(F)cc3F)cnc12 | 29 | – | – | 0 | –
11 | COc1ccc(C#CCN(C)C)cc1-c1[nH]nc2nc(Nc3ccc(F)cc3F)ncc12 | 0.6 | – | – | 96 | –
12 | COc1ccc(CCCN(C)C)cc1-c1[nH]nc2nc(Nc3ccc(F)cc3F)ncc12 | 11 | – | – | 93 | –
13 | COc1ccc(CCC(C)(C)N)cc1-c1[nH]nc2nc(Nc3ccc(F)cc3F)ncc12 | 43 | – | – | 68 | –

More lines, main results first:

Row | IC50 [1] [nM] | bioavailability [11] [%] | SMILES | inhibition in vivo at 25 mg/kg [2] [%] | inhibition in vivo at 20 mg/kg [3] [%] | further results
14 | 200 | – | COc1ccc(C(=O)O)cc1-c1[nH]nc2nc(Nc3ccc(F)cc3F)ccc12 | – | – | –
15 | 280 | – | COc1ccc(C(=O)N2CCNCC2)cc1-c1[nH]nc2nc(Nc3ccc(F)cc3F)ccc12 | – | 3 | –
16 | 58 | – | COc1ccc(CNC2CCCC2)cc1-c1[nH]nc2nc(Nc3ccc(F)cc3F)ccc12 | – | 38 | –
17 | 5 | 26 | COc1ccc(C(=O)NC2CCCC2)cc1-c1[nH]nc2nc(Nc3ccc(F)cc3F)ccc12 | 34 | 97 | Cmax [4]: 6 nM; half-life [19]: 1.6 h
18 | 33 | 20 | COc1ccc(CCC(C)(C)N)cc1-c1[nH]nc2nc(Nc3ccc(F)cc3F)ccc12 | 9 | 78 | Cmax [4]: 11 nM
19 | 20 | 95 | COc1ccc(C#CC(C)(C)N)cc1-c1[nH]nc2nc(Nc3ccc(F)cc3F)ccc12 | 49 | 98 | inhibition [20]: 0%; Cmax [4]: 52 nM; AUC [14]: 422 ng·h/mL; inhibition in vivo at 10 mg/kg [8]: 85%; IC50 [9]: 100000 nM; inhibition [15]: 0%
20 | 0.7 | 22 | COc1ccc(C(=O)NC2CCOCC2)cc1-c1[nH]nc2nc(Nc3ccc(F)cc3F)ccc12 | 28 | 97 | Cmax [4]: 6 nM; half-life [19]: 1.4 h
